Experimental data as given in ChEMBL document CHEMBL4038311, “An Ursolic Acid Derived Small Molecule Triggers Cancer Cell Death through Hyperstimulation of Macropinocytosis” (J Med Chem, 2017).
Calls of active or inactive are those of the source. No cut-off for these calls is given here.

Assays:
[1] = system: HeLa; assay: Induction of autophagy in human HeLa cells assessed as cytosolic autophagosomes formation at 20 uM after 24 hrs by transmission electron microscopic analysis; assay type: functional, cell-based
Procedure, shortened: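 HeLa exposed to 20 µM for 24 h, then fixed, dehydrated and resin-embedded. Ultrathin sections on copper grids stained with uranyl acetate and lead citrate, then examined by TEM.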

[2] = system: HeLa; assay: Induction of methuosis in human HeLa cells assessed as decrease in cell viability preincubated cells with actin inhibitor cytochalasin D for 1 hr followed by compound addition measured after 48 hrs by CCK8 assay; assay type: functional, cell-based
[3] = system: HeLa; assay: Anticancer activity against human HeLa cells assessed as vacuole formation at 20 uM preincubated cells with Z-VAD-FMK for 1 hr followed by compound addition measured after 24 hrs by phase contrast microscopic analysis; assay type: functional, cell-based
Procedure, shortened: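 HeLa pretreated 1 h with or without z-VAD-FMK, then given 20 µM or DMSO. Phase-contrast images taken at 24 h.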

[4] = system: SK-N-MC; assay: Anticancer activity against human SK-N-MC cells assessed as cell viability at 20 uM after 48 hrs by CCK8 assay relative to control; assay type: functional; conditions: read-out: Activity
Procedure, shortened: (§1)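 Cells (5000/well, pre-incubated overnight) exposed to 20 µM for 48 h. CCK-8 absorbance read at 450 nm. Viability given as percent of vehicle (DMSO) control, mean ± SD. Six parallel wells per condition, at least three independent repeats.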

[5] = system: HeLa; assay: Induction of apoptosis in human HeLa cells assessed as increase in cleaved caspase-3 levels at 30 to 100 uM after 48 hrs by Western blot analysis; assay type: functional, cell-based
Procedure, shortened: (§2)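 HeLa given indicated concentrations. RIPA lysates, BCA-quantified, SDS-PAGE and PVDF transfer. Anti-caspase-3 or anti-PARP1 applied overnight at 4 °C after 1 h 5% milk block, secondary 2 h at RT. Infrared imaging, GAPDH as loading control.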

[6] = system: HeLa; assay: Anticancer activity against human HeLa cells assessed as reduction in colony formation after 48 hrs by Giemsa staining-based assay; assay type: functional, cell-based
Procedure, shortened: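 HeLa cells exposed 48 h to 15, 20 or 25 µM, then reseeded at 500 cells/well in six-well plates. After 15 days, colonies fixed in methanol, stained with Giemsa, photographed and counted.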

[7] = system: MCF7; assay: Anticancer activity against human MCF7 cells assessed as cell viability after 48 hrs by CCK8 assay; assay type: functional, cell-based; conditions: MCF7, 48 h
Procedure, shortened: (§3)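 Seeded at 1000 cells/well in DMEM with 10% FBS at 37 °C, 5% CO2, overnight pre-incubation. Serial dilutions from a 100 mM DMSO stock gave final 0–50 µM, with 48 h exposure. CCK-8 read at 450 nm. IC50 fitted against DMSO control, given with s.d., n = 3 independent experiments.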

[8] = system: C2C12; assay: Cytotoxicity against mouse C2C12 cells assessed as vacuole formation at 20 uM after 24 hrs by phase contrast microscopic analysis relative to control; assay type: cell-based; conditions: c2c12, 24 h
Procedure, shortened: (§4)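 C2C12 or HDF cells given 20 µM or 0.1% DMSO for 24 h, then imaged live by phase-contrast microscopy.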

[9] = system: HeLa; assay: Induction of macropinocytosis in human HeLa cells assessed as colocalization of lucifer yellow and late endosomal marker Rab7 at 20 uM after 6 to 24 hrs by confocal microscopic analysis; assay type: functional, cell-based; conditions: TDE = time-dependent effect
Procedure, shortened: (§5)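 HeLa on poly-L-lysine coverslips given 0.1% DMSO or 20 µM for indicated times, then loaded with Lucifer yellow CH. Fixed in 4% PFA 30 min, permeabilized with 0.1% Triton X-100, blocked with 5% BSA. Anti-EEA1, -LAMP1 or -Rab7 applied overnight at 4 °C, Alexa488 secondary 1 h, DAPI counterstain. Confocal imaging.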

[10] = system: MCF7; assay: Anticancer activity against human MCF7 cells assessed as vacuole formation at 20 uM after 24 hrs by phase contrast microscopic analysis; assay type: functional, cell-based
[11] = system: HeLa; assay: Anticancer activity against human HeLa cells assessed as cell viability after 48 hrs by CCK8 assay; assay type: functional, cell-based; procedure, shortened: as §3
[12] = system: HT-1080; assay: Anticancer activity against human HT1080 cells assessed as cell viability at 20 uM after 48 hrs by CCK8 assay relative to control; assay type: functional; conditions: HT-1080, 48 h, read-out: Activity; procedure, shortened: as §1
[13] = system: SK-N-MC; assay: Anticancer activity against human SK-N-MC cells assessed as cell viability after 48 hrs by CCK8 assay; assay type: functional, cell-based; procedure, shortened: as §3
[14] = system: SK-N-MC; assay: Anticancer activity against human SK-N-MC cells assessed as vacuole formation at 20 uM after 24 hrs by phase contrast microscopic analysis; assay type: functional, cell-based
[15] = system: HeLa; assay: Induction of macropinocytosis in human HeLa cells assessed as colocalization of lucifer yellow and early endosomal marker EEA1 at 20 uM after 6 to 24 hrs by confocal microscopic analysis; assay type: functional, cell-based; procedure, shortened: as §5
[16] = system: HeLa; assay: Induction of macropinocytosis in human HeLa cells assessed as formation of lysosomal degradative compartments at 20 uM after 24 hrs by Lysotracker red staining-based confocal microscopic analysis; assay type: functional, cell-based
Procedure, shortened: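 HeLa given 20 µM for 24 h, then labelled live with 50 nM LysoTracker Red (30 min) or 200 nM MitoTracker Red CMXRos (1 h) in medium, after Lucifer yellow loading. Imaged live by confocal microscopy.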

[17] = system: HeLa; assay: Induction of methuosis in human HeLa cells assessed as increase in vacuole formation preincubated cells with actin inhibitor cytochalasin D for 1 hr followed by compound addition measured after 24 hrs by phase contrast microscopic analysis; assay type: functional, cell-based
Procedure, shortened: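 HeLa cells grown in DMEM with 10% FBS, 100 U/ml penicillin and 100 µg/ml streptomycin at 37 °C, 5% CO2 humidified air. The inhibitor was added before compound exposure. Vacuolization was judged in live cells by phase-contrast microscopy.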

[18] = system: HeLa; assay: Induction of methuosis in human HeLa cells assessed as decrease in cell viability at 20 uM preincubated with macropinocytosis inhibitor EIPA for 30 mins followed by compound addition measured after 24 to 72 hrs by CCK8 assay; assay type: functional, cell-based
Procedure, shortened: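 HeLa pretreated 30 min with or without 50 µM EIPA, then given 20 µM or DMSO. CCK-8 viability read at the indicated times.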

[19] = system: HepG2; assay: Anticancer activity against human HepG2 cells assessed as cell viability at 20 uM after 48 hrs by CCK8 assay relative to control; assay type: functional; conditions: HepG2, 48 h, read-out: Activity; procedure, shortened: as §1
[20] = system: HeLa; assay: Induction of apoptosis in human HeLa cells assessed as increase in cleaved caspase-3 levels at 20 to 30 uM after 24 hrs by Western blot analysis; assay type: functional, cell-based; procedure, shortened: as §2
[21] = system: HeLa; assay: Induction of methuosis in human HeLa cells assessed as increase in number of cells with macropinosomes at 20 uM preincubated cells with macropinocytosis inhibitor EIPA for 30 mins followed by compound addition measured up to 72 hrs; assay type: functional, cell-based
Procedure, shortened: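 HeLa pretreated 30 min with or without 50 µM EIPA, then given 20 µM or DMSO for 4, 8, 12, 18, 24, 36, 48, 60 and 72 h. Cells bearing macropinosomes scored manually from field images and expressed as percentage of cells.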

[22] = system: HeLa; assay: Induction of macropinocytosis in human HeLa cells assessed as colocalization of lucifer yellow and lysosomal marker LAMP1 at 20 uM after 6 to 24 hrs by confocal microscopic analysis; assay type: functional, cell-based; conditions: TDE = time-dependent effect; procedure, shortened: as §5
[23] = system: HeLa; assay: Induction of macropinocytosis in human HeLa cells assessed as lucifer yellow accumulation in phase-lucent vacuole at 20 uM after 24 hrs by confocal microscopic analysis; assay type: functional, cell-based
[24] = Cytotoxicity against HDF assessed as vacuole formation at 20 uM after 24 hrs by phase contrast microscopic analysis relative to control; assay type: cell-based; conditions: human; procedure, shortened: as §4

C[C@H]1[C@H](C)CC[C@]2(C(=O)O)CC[C@]3(C)C(=CC[C@@H]4[C@@]5(C)Cc6cnn(-c7ccc(C#N)cc7)c6C(C)(C)[C@@H]5CC[C@]43C)[C@H]12
Activity [1]: inactive
Activity [2]: inactive
Activity [3]: Active
viability at 20 µM [4]: 28.6%
Activity [5]: Active
Activity [6]: Dose-dependent effect
IC50 [7]: 17.6 µM
Activity [8]: Toxic
Activity [9]: Tde
Activity [10]: Active
IC50 [11]: 15.1 µM
viability at 20 µM [12]: 26.8%
IC50 [13]: 17.1 µM
Activity [14]: Active
Activity [15]: Active
Activity [16]: Active
Activity [17]: inactive
Activity [18]: inactive
viability at 20 µM [19]: 27.9%
Activity [20]: Active
Activity [21]: inactive
Activity [22]: Tde
Activity [23]: Active
Activity [24]: Toxic
